T cruzi repl = inhibitors of intracellular T. cruzi growth, primary screen, luminescence, NIH3T3 host cells | inhibition, % (concentration not given with the values) | hit rate 1.4% among 300,000 | T. cruzi beta-gal in NIH3T3, 90 h | AID 1885, 2009;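 active = mean inhibition across valid replicates above about 55%, limit read from the data; inconclusive = mean below that limit but half or more replicates reach it; inactive = mean below it, under half of replicates reach it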;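 note: signal also drops with host cell toxicity which is not excluded here; 0% = plate median of DMSO wells and 100% = zero luminescence signal; higher percent means less beta-gal luminescence so fewer parasites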
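System: NIH/3T3 fibroblasts plus reporter T. cruzi. Medium: DMEM plus 2% FBS. Probe or stimulus: 5000 reporter trypomastigotes per well. Compound: single 50 nL compound addition per well in DMSO. Incubation: co-culture of at least 90 h after 3 h attachment. Detection: GalScreen β-gal luminescence, detergent lysis, 60 min. Evaluation: parasite load inhibition, %.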
Lipid droplet = inhibitors of hepatocyte lipid droplet formation, primary screen, imaging, high-throughput imaging, BODIPY stain; AML12 mouse hepatocytes, oleate lipid droplets; inhibition, % at 6.5 µM; AID 1656, 2009; hit rate 0.4% among 240,000;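 active = lipid droplet intensity inhibited by at least 50%, with more than 500 cells counted; inconclusive = wells with under 300 cells, treated as cytotoxic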
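material = mouse AML12 hepatocyte cell line, fixed after treatment | also added = 100 µM oleic acid challenge | doses = compound at 6.5 µM only | schedule = overnight exposure | technique = Image-based BODIPY and DAPI two-channel analysis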
Redox H2O2 prof = compounds producing H2O2 with reducing agent – biochemical, NIH compound library profiling, artefact control for MLSCN library redox annotation, primary screen; DTT-dependent redox cycling H2O2, phenol red/HRP absorbance; 100% = 100 µM peroxide control, 0% = buffer; activation, % at 10 µM; hit rate 0.03% among 200,000; AID 878, 2007;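 active = activation of at least 50% relative to the plate's high and low controls in the primary single-dose screen; inactive = activation below 50%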;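 note: compound incubated with DTT at 0.8 mM final as the reducing agent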
MPTP inh = mitochondrial permeability transition pore inhibitors, primary screen, biochemical, isolated mouse mitochondria, absorbance | Ca2+ swelling absorbance, 30 min | inhibition, % at 10 µM | hit rate 1.4% among 360,000 | AID 602449, 2012;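 active = inhibition of 50% or more, scaled per plate between neutral and stimulator controls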;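 note: 0% = DMSO wells given calcium and 100% = 1 mM EGTA wells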
L major viab = Leishmania major promastigote growth inhibition, primary screen; hit rate 9% among 200,000; Leishmania major promastigotes, resazurin fluorescence viability; inhibition, % at 10 µM; in the data active = inhibition above about 50%;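 note: promastigotes grown with compound for 44 hours at 28 °C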
* hit, by the source's call; ? = inconclusive; . = no result shown. This excerpt belongs to a sample that is enriched for hits.

SMILES | T cruzi repl | Lipid droplet | Redox H2O2 prof | MPTP inh | L major viab
CC(C)CC(=O)Nc1cccc(NC(=O)c2ccccc2Cl)c1 | -2.5 | -2.1 | 0.1 | 1.0 | 58.9*
O=C(Nc1nc(-c2ccccn2)cs1)C1CCCC1 | -17.6 | 1.8 | -0.1 | -4.4 | 78.8*
CCOc1ccccc1/C=C(/NC(=O)c1ccccc1)C(=O)NCC(=O)O | -6.2 | 51.9* | 0.1 | -4.1 | -3.3
CCC(C)NC(=O)c1c(N)n(/N=C/c2cccnc2)c2nc3ccccc3nc12 (stereo unspecified) | 26.4 | . | -0.5 | -0.1 | 15.9
CC1CCC(C(C)C)C(OC(=O)CSc2n[nH]c(=O)[nH]c2=O)C1 (stereo unspecified) | 0.8 | . | 0.0 | -0.4 | -3.3
Cc1ccc(-c2ccc(/C=C3\SC(N4CCOCC4)=NC3=O)o2)cc1 | 65.7* | ? | -0.1 | 2.9 | 29.1
O=[N+]([O-])c1nn(-c2ccc3c(c2)OCCO3)n(O)c1=Nc1ccc(Cl)cc1 | 55.1* | . | -3.3 | 1.4 | 77.4*
COc1cc(/C=C(/C#N)c2nc(-c3cc4ccccc4oc3=O)cs2)cc([N+](=O)[O-])c1O | . | 0.6 | . | . | .
COc1ccccc1N(C)S(=O)(=O)c1ccc(C(=O)NC2=NCCS2)cc1 | -0.6 | 9.6 | -0.8 | 3.9 | 95.9*
CCc1ccc(N(C2C=CS(=O)(=O)C2)S(=O)(=O)c2ccccc2)cc1 (stereo unspecified) | -4.8 | 49.9 | 0.6 | -0.4 | 59.2*
CCOC(=O)CSc1nnc(CNC(=O)c2ccc(OC)cc2)n1Cc1ccccc1 | . | . | -0.1 | 0.6 | 1.9
O=C(CCc1ccccc1F)N1CCN(c2ccc(C(F)(F)F)cn2)CC1 | 15.6 | -5.7 | . | 1.5 | .
CC(C)(C)c1ccc(S(=O)(=O)Nc2ccc(C(O)(C(F)(F)F)C(F)(F)F)cc2)cc1 | . | . | . | 2.0 | .
C=CCOC(=O)/C(=C\C=C\c1ccccc1)NC(=O)c1ccccc1 | 11.2 | -13.1 | 0.2 | 2.2 | 9.8
O=C(c1ccccc1)N1CCN(C2CCCCCC2)CC1 | -1.1 | 2.4 | -0.7 | 0.1 | 42.7
Cc1nn(CCC(=O)O)c2nc(-c3cccnc3)cc(C(F)(F)F)c12 | -2.8 | . | -0.2 | -4.3 | 8.8
O=Cc1cc2ccccc2nc1SCCCF | -10.7 | . | -1.3 | 0.5 | 58.2*
O=C(NCCCN1CCOCC1)C1Cc2c(ccc3ccccc23)O1 (stereo unspecified) | 1.0 | . | -0.6 | -2.1 | 69.3*
CCC(=Nc1ccc(N)cc1)C1=C(O)C(C(=O)OC)C(C)(C)CC1=O (stereo unspecified) | -27.7 | . | 2.5 | 1.3 | -0.8
O=C(Nc1cccc(S(=O)(=O)N2CCCCC2)c1)c1ccccn1 | -4.0 | 7.1 | -0.1 | -3.8 | 47.7
C/C=C(/C)C(=O)OC1c2c(ccc3ccc(=O)oc23)OC(C)(C)C1OC(C)=O (stereo unspecified) | 3.5 | -27.1 | 2.3 | -1.2 | 67.4*
COc1ccc(N2CCC(CNC(=S)Nc3cccc(C)c3)C2)cc1 (stereo unspecified) | 4.5 | -23.5 | 0.3 | 20.1 | 72.4*
COc1ccc(S(=O)(=O)NNC(=O)Nc2ccc(F)cc2)cc1 | -3.0 | . | . | 1.1 | .
COC(=O)C1=C(C)NC2=C(C(=O)CC(C)(C)C2)C1c1cn(Cc2ccc(Br)cc2)nc1-c1ccccc1 (stereo unspecified) | 18.5 | . | -3.3 | 1.0 | 99.3*
CC(=O)Nc1ccc(/C(C)=N/Nc2nc(Nc3cccc4ccccc34)nc(N3CCOCC3)n2)cc1 | 26.9 | 37.7 | 0.2 | 0.9 | 57.9*
SMILES | T cruzi repl | Lipid droplet | Redox H2O2 prof | MPTP inh | L major viab
O=C1N=C(N2CCOCC2)S/C1=C/c1ccc(-c2ccc(F)cc2)o1 | 32.0 | 43.0 | -0.6 | -0.6 | -0.5
CN(C)C1(CNC(=O)C2CCN(S(=O)(=O)c3c(Cl)cccc3Cl)CC2)CCCCC1 | 0.1 | . | . | -1.1 | .
Cc1ccccc1CN1CCN(S(C)(=O)=O)CC1 | -4.1 | 3.1 | 1.4 | 0.1 | 5.3
Cc1ccc(C(=O)OCC(=O)Nc2sc3c(c2C#N)CCC3)cc1 | 4.8 | 1.3 | 0.2 | 0.2 | 51.5*
O=C1C=C(Nc2ccc(F)cc2)c2ccccc2C1=O | . | . | . | 2.5 | .
Cc1cccc(N(CC(=O)NCCSc2ccccn2)S(=O)(=O)c2ccccc2)c1 | 0.2 | -60.2 | -0.3 | 0.8 | 57.1*
O=C(Cn1nc(CNc2ccc(Cl)cc2)[n+]2c1CCCCC2)c1ccc(Br)cc1 | 32.1 | 2.8 | 0.1 | -2.2 | 59.1*
CCC(C)c1ccccc1N1CC(C(=O)Nc2ccc(C)c(S(=O)(=O)N3CCOCC3)c2)CC1=O (stereo unspecified) | -7.9 | . | . | -0.8 | .
COc1ccc(C=O)cc1COc1ccccc1F | -6.1 | 10.7 | 0.1 | -1.7 | 61.0*
CC(=O)N1CCN(c2cc(N3CCCC3)c(F)cc2[N+](=O)[O-])CC1 | 6.6 | 0.4 | -1.8 | 0.0 | 2.1
Cc1cc(N/N=C/c2ccc(Cl)cc2)nc(NCc2ccccc2)n1 | 80.1* | -5.1 | 0.7 | 39.2 | 94.0*
COc1cc(/C=N/Nc2ccccc2[N+](=O)[O-])cc(OC)c1O | 4.4 | 2.6 | -0.9 | 3.2 | 29.6
CCCc1cc(=O)[nH]c(SCC(=O)N2CCN(S(=O)(=O)c3ccc(Cl)cc3)CC2)n1 | 9.6 | -2.6 | -0.1 | -0.4 | 66.6*
Nc1c(C(=O)OCC2CCCO2)c2nc3ccccc3nc2n1C1CCCC1 (stereo unspecified) | 17.1 | 1.3 | -0.7 | 5.0 | 50.8*
COc1ccc(N=C2SC(C(=O)Nc3ccc(OC)cc3)CC(=O)N2CCN2CCOCC2)cc1 (stereo unspecified) | 9.3 | . | -0.7 | -0.1 | 57.7*
CN(C)CCN(C(=O)c1ccc(S(=O)(=O)N(C)c2ccccc2)cc1)c1nc2cc3c(cc2s1)OCO3 | 57.1* | -0.2 | . | -0.1 | .
COc1cc(NC(=O)c2ccc(S(=O)(=O)N(C)c3ccccc3)cc2)cc(OC)c1 | . | . | . | 2.4 | .
CN(C(=O)N1CCN(S(=O)(=O)c2ccccc2)CC1)c1ccccc1 | 6.4 | 3.1 | -1.0 | -0.1 | -6.3
O=C(c1cc(-c2ccncc2)nc2ccccc12)N1CCN(c2ccccn2)CC1 | 60.1* | . | -1.8 | -0.7 | 16.8
O=C(CCl)NCc1cc(-c2ccc(Cl)cc2)no1 | 50.9 | -7.0 | -0.6 | -1.4 | 71.3*
Cc1cc(C)c(S(=O)(=O)N2CCCCC2CCNC(=O)C(=O)NC2CC2)c(C)c1 (stereo unspecified) | -9.3 | . | . | -1.6 | .
COc1ccc(N2CCN(C(CNC(=O)c3ccc4c(c3)OCO4)c3cccnc3)CC2)cc1 (stereo unspecified) | 44.7 | . | 0.0 | -6.9 | 90.4*
CCOC(=O)N1CCN(CC(O)COc2ccc(OC)cc2C(C)(C)C)CC1 (stereo unspecified) | 8.3 | -3.1 | -0.3 | 0.9 | 59.0*

Assay outcomes: PubChem BioAssay, several laboratories
